From ChEMBL document CHEMBL3286372, “Design, synthesis and structure-activity relationship of novel semi-synthetic flavonoids as antiproliferative agents” (2014)

What was measured:
HL-60(TB) [1] = assay: Growth inhibition of human HL-60(TB) cells after 48 hrs by coulter counting analysis; type: functional; settings: HL-60, 48 h
Procedure, shortened: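 Five-dose screen (0.01-100 µM, DMSO-solubilized, under 1% DMSO final), cells in RPMI 1640 + 10% FBS at 6×10^4 cells/ml, duplicate wells, 37 °C, 5% CO2, 48 h. Cells then diluted tenfold in saline and counted by Coulter counter with dilution correction. Controls held buffer/saline/DMSO at matching dilutions. GI50 derived from log concentration-percent growth inhibition curves.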

[2] = Growth inhibition of human […] cells after 48 hrs by coulter counting analysis; type: functional
Procedure, shortened: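 NCI five-dose screen at 0.01-100 µM, diluted from DMSO stocks in buffered saline (final DMSO <1%). Cells at 6×10^4 cells/ml in RPMI 1640 with 10% FBS, in duplicate wells, at 37 °C under 5% CO2 for 48 h. Cells diluted tenfold in saline and Coulter-counted. GI50, TGI and LC50 taken from log concentration-growth inhibition curves.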

[3] = Growth inhibition of human PC549 cells after 48 hrs by coulter counting analysis; type: functional
Procedure, shortened: (§1)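 Five-dose NCI-60 follow-up, 0.01–100 µM, made from DMSO stock in buffered saline (final DMSO <1%), in duplicate wells. Cells in RPMI 1640 with 10% FBS at 6×10^4 cells/ml, 37 °C, 5% CO2, 48 h. Cells diluted tenfold in saline, Coulter-counted and corrected for dilution. GI50, TGI and LC50 taken from log concentration–percent growth curves.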

RPMI-8226 = assay: Growth inhibition of human RPMI8226 cells at 10 uM after 48 hrs by sulforhodamine B assay relative to control; type: functional; settings: RPMI-8226, 48 h, read-out: GI
Procedure, shortened: (§2)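 NCI-60 primary screen at a single 10 µM dose. Continuous 48 h exposure, with growth or viability estimated by sulforhodamine B protein staining. Reported as percent growth inhibition of treated cells relative to untreated growth.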

NCI-H23 = assay: Growth inhibition of human NCI-H23 cells at 10 uM after 48 hrs by sulforhodamine B assay relative to control; type: functional; settings: NCI-H23, 48 h, read-out: GI; procedure, shortened: as §2
HCT-116 = assay: Growth inhibition of human HCT116 cells at 10 uM after 48 hrs by sulforhodamine B assay relative to control; type: functional; settings: HCT-116, 48 h, read-out: GI
Procedure, shortened: (§3)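 NCI-60 primary screen at a single dose of 10 µM with 48 h continuous exposure. Growth or viability read by sulforhodamine B protein staining and expressed as percent growth inhibition versus untreated cells.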

SNB-75 = assay: Growth inhibition of human SNB75 cells at 10 uM after 48 hrs by sulforhodamine B assay relative to control; type: functional; settings: SNB-75, 48 h, read-out: GI; procedure, shortened: as §2
[4] = Growth inhibition of human LOXIMVI cells at 10 uM after 48 hrs by sulforhodamine B assay relative to control; type: functional; settings: LOX IMVI, read-out: GI; procedure, shortened: as §3
[5] = Growth inhibition of human OVCAR8 cells at 10 uM after 48 hrs by sulforhodamine B assay relative to control; type: functional; settings: OVCAR-8, 48 h, read-out: GI; procedure, shortened: as §2
CAKI-1 = assay: Growth inhibition of human CAKI-1 cells at 10 uM after 48 hrs by sulforhodamine B assay relative to control; type: functional; settings: CAKI-1, 48 h, read-out: GI; procedure, shortened: as §3
DU-145 = assay: Growth inhibition of human DU145 cells at 10 uM after 48 hrs by sulforhodamine B assay relative to control; type: functional; settings: DU-145, 48 h, read-out: GI; procedure, shortened: as §3
MCF7 = assay: Growth inhibition of human MCF7 cells at 10 uM after 48 hrs by sulforhodamine B assay relative to control; type: functional; settings: MCF7, 48 h, read-out: GI; procedure, shortened: as §3
SR [6] = assay: Growth inhibition of human SR cells after 48 hrs by coulter counting analysis; type: functional; procedure, shortened: as §1
[7] = Growth inhibition of human MOLT4 cells at 10 uM after 48 hrs by sulforhodamine B assay relative to control; type: functional; settings: MOLT-4, 48 h, read-out: GI; procedure, shortened: as §2
SR [8] = assay: Growth inhibition of human SR cells at 10 uM after 48 hrs by sulforhodamine B assay relative to control; type: functional; settings: read-out: GI; procedure, shortened: as §2
KM12 = assay: Growth inhibition of human KM12 cells at 10 uM after 48 hrs by sulforhodamine B assay relative to control; type: functional; settings: KM12, 48 h, read-out: GI; procedure, shortened: as §3
MDA-MB-435 = assay: Growth inhibition of human MDA-MB-435 cells at 10 uM after 48 hrs by sulforhodamine B assay relative to control; type: functional; settings: MDA-MB-435, 48 h, read-out: GI; procedure, shortened: as §3
MDA-MB-468 = assay: Growth inhibition of human MDA-MB-468 cells at 10 uM after 48 hrs by sulforhodamine B assay relative to control; type: functional; settings: MDA-MB-468, 48 h, read-out: GI; procedure, shortened: as §2
HL-60(TB) [9] = assay: Growth inhibition of human HL-60(TB) cells at 10 uM after 48 hrs by sulforhodamine B assay relative to control; type: functional; settings: HL-60, 48 h, read-out: GI
Procedure, shortened: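 Single-dose primary screen at 10 µM across the NCI 60 panel, 48 h continuous exposure. Growth estimated by sulforhodamine B protein staining and reported as percentage growth inhibition relative to untreated control.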

[10] = Growth inhibition of human OVCAR3 cells at 10 uM after 48 hrs by sulforhodamine B assay relative to control; type: functional; settings: OVCAR-3, 48 h, read-out: GI; procedure, shortened: as §2
ACHN = assay: Growth inhibition of human ACHN cells at 10 uM after 48 hrs by sulforhodamine B assay relative to control; type: functional; settings: read-out: GI; procedure, shortened: as §3
PC-3 = assay: Growth inhibition of human PC3 cells at 10 uM after 48 hrs by sulforhodamine B assay relative to control; type: functional; settings: PC-3, 48 h, read-out: GI; procedure, shortened: as §2
[11] = Growth inhibition of human HCT15 cells at 10 uM after 48 hrs by sulforhodamine B assay relative to control; type: functional; settings: HCT-15, 48 h, read-out: GI; procedure, shortened: as §3
HT-29 = assay: Growth inhibition of human HT-29 cells at 10 uM after 48 hrs by sulforhodamine B assay relative to control; type: functional; settings: HT-29, 48 h, read-out: GI; procedure, shortened: as §3
Ehrlich = assay: Antitumor activity against mouse EAC cells allografted in ip dosed BALB mouse assessed as tumor growth inhibition administered for 5 days; type: functional, organism-based
Procedure, shortened: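 Female BALB mice; Ehrlich ascites carcinoma cells, 2×10^5 cells/mouse in 0.2 ml saline, injected s.c. into the left hind leg and grown 2 wk. Daily i.p. saline (control), 3 or 6 mg/kg for 5 days. Caliper size V = 0.4×a(b)^2, taken just before the first dose and 24 h after the last. Mean ± SEM, n = 6; ANOVA with Tukey-Kramer.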

M14 = assay: Growth inhibition of human M14 cells at 10 uM after 48 hrs by sulforhodamine B assay relative to control; type: functional; settings: M14, 48 h, read-out: GI; procedure, shortened: as §3
786-0 = assay: Growth inhibition of human 786-0 cells at 10 uM after 48 hrs by sulforhodamine B assay relative to control; type: functional; settings: 786-0, 48 h, read-out: GI; procedure, shortened: as §3

Structure (SMILES)	GI50 (HL-60(TB) [1]) [µM]	inhibition of growth at 10 µM (RPMI-8226) [%]	inhibition of growth at 10 µM (HCT-116) [%]	inhibition of growth at 10 µM (SNB-75) [%]	inhibition of growth at 10 µM [5] [%]	inhibition of growth at 10 µM (DU-145) [%]	inhibition of growth at 10 µM (MCF7) [%]	GI50 (SR [6]) [µM]	inhibition of growth at 10 µM [7] [%]	inhibition of growth at 10 µM (KM12) [%]	inhibition of growth at 10 µM (MDA-MB-468) [%]	further results
COc1ccc(-c2cc(=O)c3c(OC)c4ccoc4c(/C=C/C=O)c3o2)cc1	2.72											
COc1c(C(=O)/C=C/c2ccc(Cl)cc2)c(O)c(Br)c2occc12	1.72											GI50 [2]: 3.12 µM; GI50 [3]: 2.54 µM
C=CCc1c2c(c(OC)c3ccoc13)C(=O)/C(=C/c1ccccc1OC)O2		71	79	64	61	65	67	3.16				inhibition of growth at 10 µM (NCI-H23): 80%; inhibition of growth at 10 µM [4]: 62%; inhibition of growth at 10 µM (CAKI-1): 62%
COc1ccccc1/C=C/C(=O)c1c(O)cc2occc2c1OC		86	66			78	60		66	63	84	inhibition of growth at 10 µM (SR [8]): 62%; inhibition of growth at 10 µM (MDA-MB-435): 74%
C=CCc1c(O)c(C(=O)/C=C/c2ccc(Cl)cc2)c(OC)c2ccoc12								2.77				
COc1c2occc2c(OC)c2c(=O)c(CN3CCOCC3)c(/C=C/c3ccc(Cl)cc3)oc12		60			60				93		86	inhibition of growth at 10 µM (HL-60(TB) [9]): 60%; inhibition of growth at 10 µM [10]: 68%; inhibition of growth at 10 µM (ACHN): 66%; inhibition of growth at 10 µM (CAKI-1): 61%; inhibition of growth at 10 µM (PC-3): 72%
COc1c2ccoc2c(/C=C/C=O)c2oc(-c3ccccc3)cc(=O)c12	2.33											
COc1c(C(=O)/C=C/c2ccccc2)c(O)cc2occc12		86	68	86		75	76	3.27	89	64		inhibition of growth at 10 µM (SR [8]): 72%; inhibition of growth at 10 µM (MDA-MB-435): 68%
C=CCc1c(O)c(C(=O)/C=C/c2ccccc2)c(OC)c2ccoc12								2.15				
COc1c2occc2c(OC)c2c(=O)c(CN3CCOCC3)c(/C=C/c3ccc(N(C)C)cc3)oc12	1.55	80	82	99	80	93			88	73	70	inhibition of growth at 10 µM (HL-60(TB) [9]): 64%; inhibition of growth at 10 µM (NCI-H23): 80%; inhibition of growth at 10 µM [11]: 67%; inhibition of growth at 10 µM (HT-29): 82%; GI50 [2]: 1.68 µM; GI50 [3]: 2.87 µM; TGI (Ehrlich): Dose-dependent effect; inhibition of growth at 10 µM [4]: 65%; inhibition of growth at 10 µM (M14): 63%; inhibition of growth at 10 µM [10]: 88%; inhibition of growth at 10 µM (786-0): 95%; inhibition of growth at 10 µM (ACHN): 89%; inhibition of growth at 10 µM (PC-3): 87%; LC50 (HL-60(TB) [1]): 9.7 µM
